Experimental data as given in article PMC2233745 (The Journal of General Physiology, 2001).
Numbering of substitutions follows the chain as printed. Like-named read-outs stand apart in the source and are kept apart here. Ends that are not written are not given here.

Experiments:
[1] = tested on: HEK-293 cells expressing CNG channels; test: Forskolin-induced Ca2+ influx through expressed CNG channels in HEK-293 cells; assay type: cell-based, human; conditions: for forskolin concentration at which delay and rate of Ca2+ influx saturate: 100 μM IBMX
How it was run: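 HEK-293 cells were infected with channel-encoding adenovirus (MOI 10) and detached at 24 h with PBS/0.03% EDTA. They were loaded at room temperature for 30–40 min with 4 μM fura-2/AM and 0.02% pluronic F-127, then resuspended in HEPES-buffered saline with 1 mM CaCl2, pH 7.4, and stirred in a cuvette. 100 μM IBMX was added at 0 s and forskolin at 180 s. ΔF/F0 was read at ex 380/em 510 nm; n = 4 batches.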

[2] = tested on: voltage-gated Ca2+ channels; test: Block of Ca2+ influx through voltage-gated Ca2+ channels in GH4C1 cells; assay type: cell-based, rat; conditions: 1 μM nimodipine, membrane depolarization in 24 mM external KCl, data not shown
[3] = tested on: PDE activity in HEK-293 cells; test: Effects of PDE inhibitors on forskolin-induced Ca2+ influx in HEK-293 cells; assay type: cell-based, human; conditions: C460W/E583M channels, 1 μM forskolin, IBMX 10 or 100 μM, RO-20-1724 10 μM
[4] = tested on: PDE activity in GH4C1 cells; test: Effect of PDE inhibitors on forskolin-induced Ca2+ influx in GH4C1 cells; assay type: cell-based, rat; conditions: Δ61–90/C460W/E583M channels, 10 μM forskolin, 1 μM nimodipine
CNG channel = CNG channel activity in excised patches with PDE inhibitor; assay type: biochemical, rat; conditions: 100 μM IBMX, data not shown
How it was run: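 Patch clamp on rat olfactory CNG channels expressed from an adenovirus vector. Gigaohm seals were formed, then patches were excised by shearing the cell off the pipette with a liquid jet. Currents were elicited by 250-ms pulses to +50 and −50 mV from a 0 mV holding potential and sampled at five times the filter setting.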

HEK-293 cells = test: Equilibration of PDE inhibitors across the plasma membrane; assay type: cell-based, human; conditions: data not shown
[5] = tested on: HEK-293 and C6–2B glioma cells; conditions: ref Rich et al. 2000, cited from earlier work
[6] = tested on: GH4C1 cells expressing C460W/E583M channels; test: AC activator-induced Ca2+ influx in GH4C1 cells expressing C460W/E583M channels; assay type: cell-based, rat; conditions: after vehicle or 100 μM IBMX
How it was run: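 Rat GH4C1 cells kept in Ham's F-10 (15% horse serum, 2.5% FBS, pH 6.8, 37°C), adenovirus-infected (MOI 50), assayed within 12 h of harvest at 48 h post-infection. Loaded 70 min with 4 μM fura-2/AM at room temperature, then washed. Read in pH 7.4 saline (1 mM CaCl2) at ex 380/em 510 nm as ΔF/F0. Nimodipine 1 μM at time zero; IBMX/vehicle at 60 s; agonist afterwards.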

[7] = target: T1, C460W/E583M rat olfactory CNG channel (Rattus norvegicus, UniProt Q00195, C460W/E583M); test: Excised inside-out patch recording, C460W/E583M CNG channel; assay type: biochemical; conditions: for N (Hill coefficient): mean ± SD of three experiments
T1 sequence (Q00195 1-664 C460W/E583M): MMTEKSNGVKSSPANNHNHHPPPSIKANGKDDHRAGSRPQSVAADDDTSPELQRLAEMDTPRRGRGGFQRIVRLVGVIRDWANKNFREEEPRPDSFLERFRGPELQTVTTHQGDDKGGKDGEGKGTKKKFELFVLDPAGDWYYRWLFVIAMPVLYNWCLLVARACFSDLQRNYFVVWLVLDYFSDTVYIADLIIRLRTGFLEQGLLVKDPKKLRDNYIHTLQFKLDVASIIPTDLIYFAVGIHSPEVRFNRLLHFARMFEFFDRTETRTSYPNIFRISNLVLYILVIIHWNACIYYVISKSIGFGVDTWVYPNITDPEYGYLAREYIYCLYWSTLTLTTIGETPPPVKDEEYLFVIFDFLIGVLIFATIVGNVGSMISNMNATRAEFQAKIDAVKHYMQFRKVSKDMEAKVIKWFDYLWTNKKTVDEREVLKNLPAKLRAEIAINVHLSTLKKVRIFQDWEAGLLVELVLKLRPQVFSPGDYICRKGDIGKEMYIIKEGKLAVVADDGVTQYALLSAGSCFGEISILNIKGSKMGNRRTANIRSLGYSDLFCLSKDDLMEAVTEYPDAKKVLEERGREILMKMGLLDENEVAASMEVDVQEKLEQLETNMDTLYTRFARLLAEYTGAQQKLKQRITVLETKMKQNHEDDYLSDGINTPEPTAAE

[8] = target: T2, E583M rat olfactory CNG channel (Rattus norvegicus, UniProt Q00195, E583M); test: Excised inside-out patch recording, E583M CNG channel; assay type: biochemical; conditions: for N (Hill coefficient): mean ± SD of three experiments
T2 sequence (Q00195 1-664 E583M): T1 sequence (Q00195 1-664 C460W/E583M) with W460C

[9] = target: T3, WT rat olfactory CNG channel α subunit (Rattus norvegicus, UniProt Q00195); test: Excised inside-out patch recording, WT CNG channel; assay type: biochemical; conditions: for N (Hill coefficient): mean ± SD of three experiments
T3 sequence (Q00195 1-664): T1 sequence (Q00195 1-664 C460W/E583M) with W460C, M583E

[10] = target: T4, Δ61–90/C460W/E583M rat olfactory CNG channel (Rattus norvegicus, UniProt Q00195, C460W/DEL61-90/E583M); test: Excised inside-out patch recording, Δ61–90/C460W/E583M CNG channel; assay type: biochemical; conditions: Δ61-90/C460W/E583M channel, mean ± SD of three experiments; for EC50: read-out: K1/2 (concentration that gives half-maximal current)
T4 sequence (Q00195 with tags, fused parts or gaps DEL61-90/C460W/E583M): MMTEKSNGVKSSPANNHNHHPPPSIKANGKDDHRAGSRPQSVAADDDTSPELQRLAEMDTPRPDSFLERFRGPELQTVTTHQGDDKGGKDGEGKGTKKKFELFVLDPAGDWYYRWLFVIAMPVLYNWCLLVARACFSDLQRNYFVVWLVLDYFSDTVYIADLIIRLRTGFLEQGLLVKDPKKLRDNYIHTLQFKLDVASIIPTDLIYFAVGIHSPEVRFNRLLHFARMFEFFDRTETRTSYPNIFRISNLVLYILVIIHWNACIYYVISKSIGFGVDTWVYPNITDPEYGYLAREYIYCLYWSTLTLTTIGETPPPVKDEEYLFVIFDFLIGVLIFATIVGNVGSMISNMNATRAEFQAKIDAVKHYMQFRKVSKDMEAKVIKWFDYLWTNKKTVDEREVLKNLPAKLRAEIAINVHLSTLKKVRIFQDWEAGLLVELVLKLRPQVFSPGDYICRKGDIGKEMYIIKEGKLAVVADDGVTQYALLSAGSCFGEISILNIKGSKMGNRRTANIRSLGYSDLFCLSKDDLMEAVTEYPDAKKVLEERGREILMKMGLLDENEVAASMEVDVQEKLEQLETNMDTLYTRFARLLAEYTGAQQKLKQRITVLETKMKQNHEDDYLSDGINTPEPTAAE

[11] = read-out: K1/2 (concentration that gives half-maximal current), +50 mV, mean ± SD of three experiments
[12] = read-out: K1/2 (concentration that gives half-maximal current), −50 mV, mean ± SD of three experiments
[13] = read-out: K1/2, +50 mV, experiment shown in Fig. 2

COCCOC(=O)C1=C(C)NC(C)=C(C(=O)OC(C)C)C1c1cccc([N+](=O)[O-])c1 (stereo not shown) [nimodipine]
effect on forskolin or pCPT-cGMP induced Ca2+ influx through CNG channels ([1]; 1 μM nimodipine, HEK-293 cells, data not shown): did not alter | block of Ca2+ influx through voltage-gated Ca2+ channels [2]: sufficient to block Ca^2+ influx through voltage-gated Ca^2+ channels

CCOC(=O)c1cnc2c(cnn2CC)c1NN=C(C)C [Etazolate]
effect on forskolin-induced Ca2+ influx [3]: significantly increased the forskolin-induced Ca^2+ influx

COCc1nc2c([nH]1)c(=O)n(C)c(=O)n2CC(C)C [8-methoxymethyl-IBMX]
effect on PDE activity / forskolin-induced Ca2+ influx [4]: significantly inhibited PDE activity

CC(C)Cn1c(=O)n(C)c(=O)c2[nH]cnc21 [IBMX, 3-isobutyl-1-methylxanthine]
effect on CNG channel activity in excised patches (CNG channel): did not alter CNG channel activity | effect on forskolin-induced Ca2+ influx [3]: significant forskolin-induced Ca^2+ influx was observed | effect on PDE activity / forskolin-induced Ca2+ influx [4]: significantly inhibited PDE activity | time to complete equilibration across the plasma membrane (HEK-293 cells): < 180 s

C=C[C@@]1(C)CC(=O)[C@]2(O)[C@@]3(C)[C@@H](O)CCC(C)(C)[C@@H]3[C@H](O)[C@H](OC(C)=O)[C@@]2(C)O1 [forskolin]
forskolin concentration at which delay and rate of Ca2+ influx saturate ([1]; HEK-293 cells expressing C460W/E583M channel): 5 µM | forskolin concentration at which delay and rate of Ca2+ influx saturate ([1]; HEK-293 cells expressing E583M channel): 20 µM | forskolin concentration at which delay and rate of Ca2+ influx saturate ([1]; HEK-293 cells expressing WT channel): > 50 µM | forskolin concentration at which delay and rate of Ca2+ influx saturate ([1]; HEK-293 cells expressing Δ61–90/C460W/E583M channel): 20 µM | forskolin-induced increase in cAMP concentration measured using CNG channels ([5]; local cAMP near the plasma membrane): > 25 µM | forskolin-induced increase in cAMP concentration averaged throughout the accessible cell volume [5]: 1 to 2 µM | cAMP accumulation and Ca2+ influx after addition ([6]; 10 μM forskolin): caused additional cAMP accumulation and Ca^2+ influx

COc1ccc(C2CNC(=O)C2)cc1OC1CCCC1 (stereo not shown) [Rolipram]
effect on forskolin-induced Ca2+ influx [3]: significantly increased the forskolin-induced Ca^2+ influx | effect on PDE activity / forskolin-induced Ca2+ influx [4]: also inhibited PDE activity | time to complete equilibration across the plasma membrane (HEK-293 cells): < 180 s

CCCCOc1cc(CC2CNC(=O)N2)ccc1OC (stereo not shown) [RO-20-1724, 4-(3-butoxy-4-methoxybenzyl)-2-imidazolidinone]
effect on forskolin-induced Ca2+ influx [3]: significant forskolin-induced Ca^2+ influx was observed | effect on PDE activity / forskolin-induced Ca2+ influx [4]: also inhibited PDE activity | time to complete equilibration across the plasma membrane (HEK-293 cells): < 180 s

Nc1nc2c(ncn2[C@@H]2O[C@@H]3COP(=O)(O)O[C@H]3[C@H]2O)c(=O)[nH]1 [cGMP]
N (Hill coefficient) ([7]; +50 mV): 2.8 ± 0.3 | EC50 [7, 11]: 12 ± 2 µM | EC50 [7, 12]: 6.2 ± 1 µM | EC50 [7, 13]: 11 µM | N (Hill coefficient) ([7]; −50 mV): 2.7 ± 0.1 | N (Hill coefficient) ([8]; +50 mV): 2.4 ± 0.2 | EC50 [8, 11]: 28 ± 2 µM | EC50 [8, 12]: 32 ± 4 µM | EC50 [8, 13]: 25 µM | N (Hill coefficient) ([8]; −50 mV): 1.9 ± 0.2 | N (Hill coefficient) ([9]; +50 mV): 2.3 ± 0.1 | EC50 [9, 11]: 1.6 ± 0.1 µM | EC50 [9, 12]: 1.3 ± 0.4 µM | N (Hill coefficient) ([9]; −50 mV): 2.5 ± 0.4 | EC50 ([10]; +50 mV): 36 ± 4 µM | EC50 ([10]; −50 mV): 16 ± 1 µM | N (Hill coefficient) ([10]; +50 mV): 1.8 ± 0.2 | N (Hill coefficient) ([10]; −50 mV): 2.6 ± 0.2

vasoactive intestinal peptide (HSDAVFTDNYTRLRKQMAVKKYLNSILN; ends and bridges not checked; UniProt P01282 125-152, looked up) [VIP]
cAMP accumulation and Ca2+ influx after addition ([6]; 100 nM VIP): caused additional cAMP accumulation and Ca^2+ influx
